Measurements: ChEMBL document CHEMBL3259554, “Discovery, synthesis, and optimization of antimalarial 4(1H)-quinolone-3-diarylethers” (J Med Chem, 2014)
Activity calls are given as the source filed them. The rule behind the calls is not given here.

Columns and labels:
Plasmodium falciparum [1] = assay: Antimalarial activity against chloroquine-sensitive Plasmodium falciparum D6 MRA-285 infected in human red blood cells assessed as suppression of parasitemia after 72 hrs by SYBR Green I-based fluorescence method; assay type: functional, organism-based; conditions: D6 MRA-285, 72 h
In short: (§1)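 Asynchronous parasites in human erythrocytes, RPMI-1640 with HEPES, hypoxanthine, glucose, glutamine, 0.5% Albumax II; 2% hematocrit, 0.2% initial parasitemia. Triplicate 2-fold dilutions from 1 μM (lower start if needed), 72 h at 37 °C under 5% O2/5% CO2/90% N2. SYBR Green I dye-detergent added, 1 h dark at room temperature, fluorescence read. EC50 averaged over at least three determinations.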

[2] = Antimalarial activity against multidrug-resistant Plasmodium falciparum Dd2 MRA-156 infected in human red blood cells assessed as suppression of parasitemia after 72 hrs by SYBR Green I-based fluorescence method; assay type: functional; in short: as §1
Plasmodium falciparum [3] = assay: Antimalarial activity against atovaquone-resistant clinical isolate Plasmodium falciparum TM90-C2B infected in human red blood cells assessed as suppression of parasitemia after 72 hrs by SYBR Green I-based fluorescence method; assay type: functional, organism-based; in short: as §1
HepG2 = assay: Cytotoxicity against human HepG2 cells after 24 hrs incubation by Alamar Blue assay; assay type: cell-based; conditions: HepG2, 24 h
In short: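 HepG2 cells grown in RPMI-1640 with 10% FBS and seeded at 2 × 10⁴ cells/well, attached overnight. Drug serially diluted from 10 mM DMSO stocks to 2.5 nM–10 μM and incubated 24–36 h. Medium then replaced and cells kept a further 24 h. Resazurin added (final 10 μM) for 3 h, fluorescence read at ex 560/em 590 nm. Run in triplicate; IC50 by nonlinear logistic regression.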

Plasmodium yoelii [4] = assay: Antimalarial activity against Plasmodium yoelii MR4 MRA-428 infected in mouse CF1 assessed as reduction on parasite burden administered through oral gavage once daily for 4 days; assay type: functional
In short: (§2)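 P. yoelii-infected mice, randomly grouped in fours; dosing began day after inoculation (day 1), once daily by oral gavage in PEG-400 for four successive days; initial doses 0.1, 0.3, 1.0, 3.0, 10 mg/kg/day, range adjusted as needed. Day-5 Giemsa-smear parasitemia vs drug-free controls; ED50 derived graphically. Cure = parasite free 30 days after last dose; cure dose termed non-recrudescence dose.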

Plasmodium yoelii [5] = assay: Antimalarial activity against Plasmodium yoelii MR4 MRA-428 infected in mouse CF1 assessed as dose required to achieve cure measured as 30 days survival administered through oral gavage once daily for 4 days; assay type: functional; in short: as §2
[6] = Inhibition of human cytochrome bc1 complex derived from HEK293 cell mitochondria using 50 uM decylubiquinol as substrate
In short: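 Mitochondria isolated from HEK-293 cells by Dounce homogenization and differential centrifugation, dispersed in 2 mg/mL dodecyl maltoside for 45 min on ice, then clarified. Baseline-subtracted initial rates expressed as a fraction of uninhibited control.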

[7] = Inhibition of cytochrome bc1 complex isolated from trophozoite stage Plasmodium falciparum
In short: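 P. falciparum mitochondrial preparation assayed for cytochrome c reductase at 35 °C in a stirred cuvette. Buffer: 100 μM decylubiquinol, 100 μM horse heart cytochrome c, 0.1 mg/mL dodecyl maltoside, 60 mM HEPES pH 7.4, 10 mM malonate, 1.0 mM EDTA, 2.0 mM KCN. Baseline subtracted from the initial rate; activity expressed as a fraction of uninhibited control.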

Plasmodium yoelii [8] = assay: Antimalarial activity against Plasmodium yoelii MR4 MRA-428 infected in mouse CF1 assessed as reduction on parasite burden at 64 mg/kg administered through oral gavage once daily for 4 days; assay type: functional, organism-based; design: dose 64 mg/kg
In short: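 P. yoelii model in mice, randomized into groups of four. Oral gavage in PEG-400 once daily for four successive days, starting the day after inoculation. Giemsa-stained blood smears read microscopically on day 5. Parasite burden compared with drug-free controls. Animals parasite free 30 days after the last dose counted as cured.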

Liver microsome [9] = assay: Metabolic stability in rat liver microsomes; assay type: ADME
In short: (§3)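 Compound at 1 μM incubated at 37 °C with liver microsomes (0.4 mg protein/mL) in 0.1 M phosphate pH 7.4. Started with an NADPH-regenerating system plus MgCl₂ and quenched with cold acetonitrile at time points up to 60 min. Parent loss followed by LC-MS and fitted to first-order decay to give half-life and intrinsic clearance. E_H used liver blood flow of 20.7 (human) or 55.2 (rat) mL/min/kg.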

Liver microsome [10] = assay: Metabolic stability in human liver microsomes; assay type: ADME; in short: as §3

SMILES	EC50 (Plasmodium falciparum [1]) [nM]	EC50 [2] [nM]	EC50 (Plasmodium falciparum [3]) [nM]	IC50 (HepG2) [nM]	ED50 (Plasmodium yoelii [4]; MR4 MRA-428, po, 96 h) [mg/kg/day]	NRD (Plasmodium yoelii [5])	IC50 [6] [nM]	IC50 [7] [nM]	Activity (Plasmodium yoelii [8])	Stability (Liver microsome [9])	Stability (Liver microsome [10])	ED50 (Plasmodium yoelii [4])
COc1cc2[nH]c(C)c(-c3ccc(Oc4ccc(OC(F)(F)F)c(F)c4)cc3)c(=O)c2cc1Cl	12	12	5.8	> 10000	–	–	–	–	–	–	–	–
COc1cc2[nH]c(C)c(-c3cnc(Oc4ccc(OC(F)(F)F)cc4)nc3)c(=O)c2cc1Cl	> 2500	> 2500	> 2500	> 10000	–	–	–	–	–	–	–	–
COc1cc2[nH]c(C)c(-c3ccc(Oc4ccc(F)c(OC(F)(F)F)c4)cc3)c(=O)c2cc1Cl	0.4	0.5	0.3	> 10000	0.06	>3 mg/kg/day	–	–	–	–	–	–
COc1cc2[nH]c(C)c(-c3ccc(Oc4ccc(C(F)(F)F)cc4)cc3)c(=O)c2cc1Cl	0.3	0.3	0.05	> 10000	0.03	1 mg/kg/day	–	–	–	–	–	–
COc1cc2[nH]c(C)c(-c3ccc(Oc4ccc(C(F)(F)F)cn4)cc3)c(=O)c2cc1Cl	8.1	6.8	4.1	> 10000	–	–	–	–	–	–	–	–
Cc1[nH]c2ccccc2c(=O)c1-c1ccc(Oc2ccc(OC(F)(F)F)cc2)cc1	4.1	5.9	7.5	> 10000	0.1	3 mg/kg/day	1900	8.9	–	–	–	–
CCN(CC)CCCC(C)Nc1ccnc2cc(Cl)ccc12 (centres undefined) [CHLOROQUINE]	–	–	–	–	2.2	>64 mg/kg/day	–	–	inactive	–	–	–
Cc1[nH]c2ccccc2c(=O)c1-c1ccc(Oc2ccccc2)cc1	8.4	12	7.2	> 10000	–	–	–	–	–	–	–	–
O=C1C(O)=C([C@H]2CC[C@H](c3ccc(Cl)cc3)CC2)C(=O)c2ccccc21 [ATOVAQUONE]	0.1	0.1	7700	> 10000	–	–	410	2	–	–	–	–
COc1cc2[nH]c(C)c(-c3ccc(Oc4ccc(OC(F)(F)F)cc4)cn3)c(=O)c2cc1Cl	0.4	0.5	0.2	> 10000	< 1	>3 mg/kg/day	–	–	–	–	–	–
COc1ccc2c(=O)c(-c3ccc(Oc4ccc(OC(F)(F)F)cc4)cc3)c(C)[nH]c2c1	1.7	3.4	2.3	> 10000	–	–	> 10000	–	–	Unstable	Unstable	–
Cc1[nH]c2ccc(Cl)cc2c(=O)c1-c1ccc(Oc2ccc(OC(F)(F)F)cc2)cc1	3.2	5.6	2.3	> 10000	0.2	>3 mg/kg/day	> 10000	–	–	Stable	Stable	–
COc1cc2[nH]c(C)c(-c3ccc(Oc4ccc(F)cc4)cc3)c(=O)c2cc1Cl	0.8	3.8	–	> 10000	< 1	>3 mg/kg/day	–	–	–	–	–	–
CCCCCCCc1c(C)[nH]c2cc(OC)c(Cl)cc2c1=O	1.4	2.3	0.8	–	–	–	> 10000	–	–	–	–	–
COc1cc2[nH]c(C)c(-c3ccc(Oc4cccc(OC(F)(F)F)c4)cc3)c(=O)c2cc1Cl	0.03	0.03	< 0.03	> 10000	> 3	>3 mg/kg/day	–	–	–	–	–	–
Cc1[nH]c2ccc(F)cc2c(=O)c1-c1ccc(Oc2ccc(OC(F)(F)F)cc2)nc1	13	13	11	> 10000	–	–	–	–	–	–	–	–
COc1cc2[nH]c(C)c(-c3ccc(Oc4ccc(Cl)cc4)cc3)c(=O)c2cc1Cl	1.9	1.8	1.2	> 10000	0.05	>0.3 mg/kg/day	–	–	–	–	–	–
COc1cc2[nH]c(C)c(-c3ccc(Oc4ccccc4)cc3)c(=O)c2cc1F	40	43	8.5	> 10000	–	–	–	–	–	–	–	–
CCCCCCCc1c(C)nc2cc(OC)ccc2c1O	3.8	3.1	11	> 10000	–	inactive	> 10000	–	–	–	–	inactive
COc1cc2[nH]c(C)c(-c3ccc(Oc4ccc(OC(F)(F)F)cc4)nc3)c(=O)c2cc1Cl	0.3	0.2	0.4	> 10000	0.3	>3 mg/kg/day	–	–	–	–	–	–
Cc1[nH]c2ccccc2c(=O)c1-c1ccc(Oc2ccc(OC(F)(F)F)cc2)nc1	3	5.8	4.3	> 10000	–	–	–	–	–	–	–	–
Cc1[nH]c2ccc(F)cc2c(=O)c1-c1ccc(Oc2ccc(OC(F)(F)F)cc2)cc1	1.5	2.4	1.7	> 10000	0.1	3 mg/kg/day	> 10000	–	–	Stable	Stable	–
Cc1[nH]c2ccc(Cl)cc2c(=O)c1-c1ccc(Oc2ccc(OC(F)(F)F)cc2)nc1	3.6	6.1	1.5	> 10000	–	–	–	–	–	–	–	–
COc1cc2[nH]c(C)c(-c3ccc(Oc4ccc(OC(F)(F)F)cc4)cc3)c(=O)c2cc1F	1.4	1.4	0.5	> 10000	0.05	–	> 10000	–	–	Stable	Stable	–
